Source: ChEMBL document CHEMBL4406806, “Design, Synthesis, and Characterization of Ogerin-Based Positive Allosteric Modulators for G Protein-Coupled Receptor 68 (GPR68)” (J Med Chem, 2019)
Activity calls are given as the source filed them. No cut-off for these calls is given here.

How the values were obtained:
[1] = target: G-protein coupled receptor 68 (Mus musculus) (UniProt Q8BFQ3); experiment: (§1) Positive allosteric modulation of mouse GPR68 expressed in HEK293T cells co-expressing Gs assessed as stimulation of proton-mediated cAMP production by measuring efficacy cooperativity in HBSS buffer containing pH 6.8 to 8.2 HEPES/pH 8.3 to 8.6 TAPS measured after 20 to 30 mins in presence of PDE inhibitor Ro 20-1724 by luciferase-glo reporter gene assay; assay type: functional, cell-based
Chain of G-protein coupled receptor 68 (Mus musculus) (Q8BFQ3 whole entry): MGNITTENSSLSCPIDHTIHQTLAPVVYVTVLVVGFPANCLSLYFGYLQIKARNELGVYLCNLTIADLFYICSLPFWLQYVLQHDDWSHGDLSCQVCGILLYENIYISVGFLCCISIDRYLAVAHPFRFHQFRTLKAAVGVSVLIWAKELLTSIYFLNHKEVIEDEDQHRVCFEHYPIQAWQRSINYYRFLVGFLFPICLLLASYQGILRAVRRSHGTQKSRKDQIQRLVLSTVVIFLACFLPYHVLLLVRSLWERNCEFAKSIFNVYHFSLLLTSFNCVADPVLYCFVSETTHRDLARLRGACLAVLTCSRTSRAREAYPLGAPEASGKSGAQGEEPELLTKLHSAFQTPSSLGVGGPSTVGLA
Method in brief: (§2)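 α, β and KB obtained by fitting proton responses with and without modulator to the standard allosteric operational model. Overall index is log(αβ/KB). Values are mean ± SEM from ≥3 independent assays, each run in triplicate or quadruplicate.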

[2] = target: G-protein coupled receptor 68 (Homo sapiens) (UniProt Q15743); experiment: as §1, with “human” for “mouse”, “allosteric affinity” for “efficacy”; assay type: functional, cell-based
Chain of G-protein coupled receptor 68 (Homo sapiens) (Q15743 whole entry): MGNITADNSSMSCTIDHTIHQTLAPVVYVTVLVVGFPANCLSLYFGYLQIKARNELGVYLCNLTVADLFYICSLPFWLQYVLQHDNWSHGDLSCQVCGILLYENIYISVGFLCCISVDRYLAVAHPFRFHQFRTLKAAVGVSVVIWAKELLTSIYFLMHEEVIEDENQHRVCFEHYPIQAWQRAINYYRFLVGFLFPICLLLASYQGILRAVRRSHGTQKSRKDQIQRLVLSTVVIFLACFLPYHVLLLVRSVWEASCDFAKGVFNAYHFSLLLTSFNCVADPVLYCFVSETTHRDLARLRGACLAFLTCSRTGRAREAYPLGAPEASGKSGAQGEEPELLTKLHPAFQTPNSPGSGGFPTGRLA
Method in brief: (§3)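 Transient co-transfection of HEK293T with receptor and GloSensor plasmids using PEI, overnight, then replated in DMEM + 1% dFBS for 6–24 h. Luciferin 3.5 mM loaded for 1 h at 37 °C in HBSS/20 mM TAPS, pH 8.40. Proton series: Ca/Mg-free HBSS with MES (pH 5.60–6.70), HEPES (6.80–8.20) or TAPS (8.30–8.60), plus 10 μM Ro 20-1724. BSA 1 mg/mL added where solubility required. Luminescence read at 20–30 min. At least six 16-point proton curves across modulator concentrations, quadruplicate, ≥3 independent assays.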

[3] = target: G-protein coupled receptor 68 (Mus musculus) (UniProt Q8BFQ3); experiment: as §1, with “allosteric affinity” for “efficacy”; assay type: functional, cell-based; method in brief: as §2
[4] = target: G-protein coupled receptor 68 (Homo sapiens) (UniProt Q15743); experiment: as §1, with “human” for “mouse”; assay type: functional, cell-based; method in brief: as §3
[5] = target: G-protein coupled receptor 68 (Homo sapiens) (UniProt Q15743); experiment: as §1, with “human” for “mouse”, “allosteric index” for “efficacy cooperativity”; assay type: functional, cell-based; method in brief: as §3
[6] = target: G-protein coupled receptor 68 (Mus musculus) (UniProt Q8BFQ3); experiment: as §1, with “allosteric index” for “efficacy cooperativity”; assay type: functional, cell-based; method in brief: as §2
[7] = target: G-protein coupled receptor 68 (Homo sapiens) (UniProt Q15743); experiment: as §1, with “human” for “mouse”, “production” for “production by measuring efficacy cooperativity”; assay type: functional, cell-based; method in brief: as §3
[8] = target: T1, 5-hydroxytryptamine receptor 2B (Homo sapiens, UniProt P41595); experiment: Antagonist activity at human 5HT2B receptor expressed in Flp-In-HEK cells co-expressing Gq assessed as inhibition of 5HT-induced stimulation of calcium mobilization preincubated for 10 mins followed by 5HT addition by fluo-4 calcium dye-based FLIPR assay; assay type: functional, cell-based
T1 sequence (P41595 whole entry): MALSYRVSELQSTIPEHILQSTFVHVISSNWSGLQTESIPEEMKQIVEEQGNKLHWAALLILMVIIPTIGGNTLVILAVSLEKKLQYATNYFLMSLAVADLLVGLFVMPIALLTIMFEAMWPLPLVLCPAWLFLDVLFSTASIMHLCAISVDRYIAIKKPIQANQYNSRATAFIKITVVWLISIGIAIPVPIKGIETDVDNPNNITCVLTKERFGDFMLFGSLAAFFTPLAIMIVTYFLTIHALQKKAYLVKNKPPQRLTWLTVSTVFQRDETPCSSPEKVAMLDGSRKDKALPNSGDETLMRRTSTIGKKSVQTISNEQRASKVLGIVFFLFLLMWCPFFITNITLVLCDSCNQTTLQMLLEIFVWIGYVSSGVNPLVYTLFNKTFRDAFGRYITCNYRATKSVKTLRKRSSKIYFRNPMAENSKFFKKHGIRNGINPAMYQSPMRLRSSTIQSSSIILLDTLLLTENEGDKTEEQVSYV

[9] = target: T2, Atypical chemokine receptor 3 (Homo sapiens, UniProt P25106); experiment: Agonist activity at human ACKR3 expressed in HTLA cells assessed as stimulation of beta-arrestin recruitment incubated for 16 to 20 hrs by bright-glo luminescence assay; assay type: cell-based
T2 sequence (P25106 whole entry): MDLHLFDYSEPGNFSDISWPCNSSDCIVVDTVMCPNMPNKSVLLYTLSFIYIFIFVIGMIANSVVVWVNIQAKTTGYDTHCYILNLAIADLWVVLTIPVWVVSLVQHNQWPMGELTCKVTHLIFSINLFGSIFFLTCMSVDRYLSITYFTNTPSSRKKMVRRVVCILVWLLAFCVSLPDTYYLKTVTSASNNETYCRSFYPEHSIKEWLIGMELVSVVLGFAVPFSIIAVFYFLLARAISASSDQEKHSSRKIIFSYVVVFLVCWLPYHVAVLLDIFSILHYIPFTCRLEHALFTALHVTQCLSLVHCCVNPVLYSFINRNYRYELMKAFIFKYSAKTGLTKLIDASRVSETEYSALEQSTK
Method in brief: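 Tango arrestin assay in HTLA cells transfected with receptor DNA overnight in DMEM + 10% FBS, then replated on poly-L-Lys in DMEM + 1% dFBS. Drugs added 6 h later and incubated overnight (16–20 h). Medium removed, Bright-Glo added, luminescence counted.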

[10] = target: T1, 5-hydroxytryptamine receptor 2B; experiment: Displacement of [3H]LSD from recombinant human 5HT2B stably expressed in HEK cell membranes incubated for 90 mins under dark condition by microbeta scintillation counting analysis
[11] = target: T2, Atypical chemokine receptor 3; experiment: Agonist activity at human ACKR3 expressed in HTLA cells assessed as stimulation of beta-arrestin recruitment at 1 uM incubated for 16 to 20 hrs by bright-glo luminescence assay; assay type: cell-based
[12] = target: G-prodeshotein coupled receptor 4 (Homo sapiens) (UniProt P46093); experiment: as §1, with “human GPR4” for “mouse GPR68”, “at higher concentration” for “by measuring efficacy cooperativity”; assay type: functional, cell-based; method in brief: as §3
Chain of G-prodeshotein coupled receptor 4 (Homo sapiens) (P46093 whole entry, looked up): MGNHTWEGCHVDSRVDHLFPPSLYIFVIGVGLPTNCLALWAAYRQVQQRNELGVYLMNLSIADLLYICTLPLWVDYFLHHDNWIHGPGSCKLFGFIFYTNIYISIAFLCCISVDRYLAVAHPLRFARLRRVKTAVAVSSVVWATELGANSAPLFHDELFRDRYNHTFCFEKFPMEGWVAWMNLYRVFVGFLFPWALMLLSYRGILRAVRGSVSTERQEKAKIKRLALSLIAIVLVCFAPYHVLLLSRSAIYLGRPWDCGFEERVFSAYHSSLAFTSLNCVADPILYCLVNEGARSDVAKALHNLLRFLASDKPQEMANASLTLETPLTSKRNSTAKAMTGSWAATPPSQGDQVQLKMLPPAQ

[13] = target: G-protein coupled receptor 65 (Homo sapiens) (UniProt Q8IYL9); experiment: as §1, with “human GPR65” for “mouse GPR68”, “at higher concentration” for “by measuring efficacy cooperativity”; assay type: functional, cell-based; method in brief: as §3
Chain of G-protein coupled receptor 65 (Homo sapiens) (Q8IYL9 whole entry): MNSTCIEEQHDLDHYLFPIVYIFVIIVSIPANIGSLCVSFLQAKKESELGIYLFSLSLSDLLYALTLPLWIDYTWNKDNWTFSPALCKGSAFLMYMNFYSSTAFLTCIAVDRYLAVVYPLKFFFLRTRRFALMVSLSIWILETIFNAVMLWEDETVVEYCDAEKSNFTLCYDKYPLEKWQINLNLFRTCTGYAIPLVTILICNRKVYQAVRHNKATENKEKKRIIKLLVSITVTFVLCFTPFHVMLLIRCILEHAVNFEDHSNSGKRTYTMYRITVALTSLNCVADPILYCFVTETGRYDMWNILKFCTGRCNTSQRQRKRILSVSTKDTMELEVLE

[14] = target: T1, 5-hydroxytryptamine receptor 2B; experiment: Agonist activity at human 5HT2B receptor expressed in Flp-In-HEK cells co-expressing Gq assessed as stimulation of calcium mobilization measured for 2 mins by fluo-4 calcium dye-based FLIPR assay; assay type: functional, cell-based
Method in brief: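 HEK293 cells stably expressing 5-HT2B, seeded overnight (16–20 h) on poly-L-Lys in DMEM + 1% dFBS. Fluo-4 Direct dye loaded for 1 h at 37 °C in HBSS/20 mM HEPES/2.5 mM probenecid, pH 7.40. Drug diluted in buffer with 1 mg/mL BSA and 0.1 mg/mL ascorbic acid. Fluorescence read for 2 min; peak fold of basal within the first minute.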

[15] = target: G-prodeshotein coupled receptor 4 (Homo sapiens) (UniProt P46093); experiment: as §1, with “human GPR4” for “mouse GPR68”, “production” for “production by measuring efficacy cooperativity”; assay type: functional, cell-based; method in brief: as §3
[16] = target: G-protein coupled receptor 68 (Homo sapiens) (UniProt Q15743); experiment: as §1, with “human” for “mouse”, “allosteric binding affinity” for “efficacy cooperativity”; assay type: functional, cell-based; method in brief: as §3
[17] = target: G-protein coupled receptor 65 (Homo sapiens) (UniProt Q8IYL9); experiment: as §1, with “human GPR65” for “mouse GPR68”, “production” for “production by measuring efficacy cooperativity”; assay type: functional, cell-based; method in brief: as §3

Row | Compound | log(activity) [1] | log(activity) [2] | log(activity) [3] | log(activity) [4] | Activity index [5] | Activity index [6] | Activity [7] | Ki [8] [nM] | EC50 [9] [nM] | Ki ([10]; read-out: Ki) [nM] | Ki ([10]; read-out: pKi (converted)) [nM] | Activity [11] | Activity [12] | Activity [13] | Activity [14] | Activity [15] | pKb [16] | Activity_index [5] | Activity [17]
1 | Nc1nc(NCCCc2ccccc2)nc(-c2cc(Cl)ccc2CO)n1 | 0.13 | 1.03 | 0.99 | 0.01 | 6.38 | 5.98 | – | 212 | 690 | 295 | 100 to 316 | Active | inactive | inactive | inactive | – | – | – | –
2 | CC(=O)c1cccc(-c2nc(N)nc(NCc3ccccc3)n2)c1 | – | inactive | – | inactive | – | – | inactive | – | – | – | – | – | – | – | – | inactive | inactive | inactive | inactive
3 | Nc1nc(NCCc2ccccc2)nc(-c2cc(Cl)ccc2CO)n1 | 0.13 | 1.09 | 1.06 | 0.03 | 6.26 | 5.92 | – | 678 | 1700 | 209 | 100 to 316 | Active | inactive | inactive | inactive | – | – | – | –

Other lines, results leading:

Row | log(activity) [1] | log(activity) [2] | log(activity) [3] | log(activity) [4] | Activity index [5] | Activity index [6] | Activity [7] | Ki [8] [nM] | EC50 [9] [nM] | Ki ([10]; read-out: Ki) [nM] | Ki ([10]; read-out: pKi (converted)) [nM] | Activity [11] | Activity [12] | Activity [13] | Activity [14] | Activity [15] | pKb [16] | Activity_index [5] | Activity [17] | Compound
4 | 0.08 | 0.62 | 0.91 | 0.21 | 6.35 | 5.89 | – | – | – | – | – | – | – | – | – | – | – | – | – | Nc1nc(NCCCCc2ccccc2)nc(-c2ccccc2CO)n1
5 | 0.04 | 0.6 | 0.8 | 0.36 | 5.31 | 4.97 | Dose-dependent effect | – | – | – | – | – | – | – | – | – | – | – | – | Nc1nc(NCc2ccccc2)nc(-c2ccccc2CO)n1
6 | – | inactive | – | inactive | – | – | inactive | – | – | – | – | – | – | – | – | inactive | inactive | inactive | inactive | Nc1nc(NCc2ccccc2)nc(-c2cccc(CO)c2)n1
7 | – | inactive | – | inactive | – | – | inactive | – | – | – | – | – | – | – | – | inactive | inactive | inactive | inactive | CN(C)c1nc(NCc2ccccc2)nc(-c2ccccc2CO)n1
